In one data set the target is Integrin alpha-5/beta-1 (Homo sapiens, UniProt P05556+P08648). The data set is described as follows: In vitro inhibition of human alpha5-beta1 integrin binding in ELISA. Type of data set: protein-complex assay. The procedure, abridged: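 Human α5β1 coated at 3 µg/mL; blocking and binding at 30 °C. Biotinylated human fibronectin (1 µg/mL) with compounds 0.0001-20 µM, 2 h; NeutrAvidin-HRP 1 h 30 °C, OPD read at 492 nm. % inhibition vs buffer controls averaged over three determinations; IC50 by four-parameter fit.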
Sequence of Integrin alpha-5/beta-1 (P05556 21-798 limits assumed): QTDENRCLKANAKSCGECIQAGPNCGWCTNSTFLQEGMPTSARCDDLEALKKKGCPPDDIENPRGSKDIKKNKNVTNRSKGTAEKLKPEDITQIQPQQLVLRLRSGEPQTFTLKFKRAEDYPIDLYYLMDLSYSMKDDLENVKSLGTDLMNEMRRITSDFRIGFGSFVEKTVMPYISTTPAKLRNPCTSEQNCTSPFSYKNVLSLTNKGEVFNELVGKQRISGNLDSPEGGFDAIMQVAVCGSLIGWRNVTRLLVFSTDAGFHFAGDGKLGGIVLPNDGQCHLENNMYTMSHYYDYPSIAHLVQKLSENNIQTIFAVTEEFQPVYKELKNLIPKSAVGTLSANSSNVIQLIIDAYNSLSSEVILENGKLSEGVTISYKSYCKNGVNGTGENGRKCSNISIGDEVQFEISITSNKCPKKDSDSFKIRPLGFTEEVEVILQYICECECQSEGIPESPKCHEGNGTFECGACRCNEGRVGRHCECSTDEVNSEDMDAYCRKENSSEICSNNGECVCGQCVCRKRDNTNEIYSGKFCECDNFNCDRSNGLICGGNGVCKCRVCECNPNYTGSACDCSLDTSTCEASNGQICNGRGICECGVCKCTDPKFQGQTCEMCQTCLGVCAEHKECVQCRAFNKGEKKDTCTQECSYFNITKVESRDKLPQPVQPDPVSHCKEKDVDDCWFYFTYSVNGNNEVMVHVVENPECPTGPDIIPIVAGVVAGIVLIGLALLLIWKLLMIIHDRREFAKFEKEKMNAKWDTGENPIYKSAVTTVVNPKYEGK
Sequence of Integrin alpha-5/beta-1 (P08648 42-894 limits assumed): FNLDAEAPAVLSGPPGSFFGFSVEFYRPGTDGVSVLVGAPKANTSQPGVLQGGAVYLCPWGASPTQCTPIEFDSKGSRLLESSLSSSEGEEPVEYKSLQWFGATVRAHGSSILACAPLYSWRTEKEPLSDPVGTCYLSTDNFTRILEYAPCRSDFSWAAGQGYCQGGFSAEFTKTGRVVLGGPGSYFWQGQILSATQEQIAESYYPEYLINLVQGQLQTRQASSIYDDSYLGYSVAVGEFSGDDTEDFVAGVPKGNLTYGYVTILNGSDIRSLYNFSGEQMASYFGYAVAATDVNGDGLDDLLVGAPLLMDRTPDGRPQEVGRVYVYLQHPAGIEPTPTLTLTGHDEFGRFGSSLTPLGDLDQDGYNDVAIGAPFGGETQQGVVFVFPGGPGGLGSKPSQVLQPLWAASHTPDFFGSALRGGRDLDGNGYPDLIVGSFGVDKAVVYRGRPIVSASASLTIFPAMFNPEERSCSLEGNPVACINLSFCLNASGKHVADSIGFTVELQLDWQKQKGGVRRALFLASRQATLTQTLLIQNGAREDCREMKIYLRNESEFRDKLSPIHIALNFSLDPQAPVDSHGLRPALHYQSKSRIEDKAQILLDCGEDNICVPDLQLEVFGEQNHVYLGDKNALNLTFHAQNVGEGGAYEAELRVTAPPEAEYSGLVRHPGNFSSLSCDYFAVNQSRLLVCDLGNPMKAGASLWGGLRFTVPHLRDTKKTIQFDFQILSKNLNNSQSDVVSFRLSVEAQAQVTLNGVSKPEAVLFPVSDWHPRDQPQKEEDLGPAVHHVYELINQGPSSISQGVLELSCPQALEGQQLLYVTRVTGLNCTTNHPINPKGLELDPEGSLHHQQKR
Sequence of Integrin alpha-5/beta-1 (P08648 895-1049 limits assumed): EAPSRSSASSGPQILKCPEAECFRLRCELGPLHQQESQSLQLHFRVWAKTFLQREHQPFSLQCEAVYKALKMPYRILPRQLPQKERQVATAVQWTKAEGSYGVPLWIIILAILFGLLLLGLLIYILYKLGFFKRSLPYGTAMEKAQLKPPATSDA

A short description of data set [1]: Extension in area under curve for the compound was determined in mouse upon 5 mpk intravenous administration. Type of data set: ADME. To be noted: in vivo, 5 mg/kg.
The nature of data set [2]: Oral bioavailability in mouse (dose 50 mg/kg). The conditions noted are these: in vivo. In kind it is ADME, organism-based.
Data set [3] in a line: Half life in mouse upon 5 mpk intravenous administration. Type of data set: ADME, organism-based. The conditions noted are these: in vivo, 5 mg/kg.
Data set [4] in a line: Area under curve for the compound was determined at infinity in mouse upon 5 mpk intravenous administration. In kind it is ADME. The conditions noted are these: in vivo, 5 mg/kg.
Data set [5] can be described thus: Extension in area under curve for the compound was determined in mouse upon 50 mpk peroral administration. In kind it is ADME. The conditions noted are these: in vivo, po, 50 mg/kg.
The target of the next data set is Integrin alpha-V/beta-3 (Homo sapiens, UniProt P05106+P06756). The data set is described as follows: In vitro inhibition of human alphaV-beta3 integrin binding in ELISA. In kind it is protein-complex assay. The procedure, abridged: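 Plate-coated human αvβ3 (0.4 µg/mL) in Tris buffer with Ca, Mg, Mn; compounds 0.0001-20.0 µM with biotinylated human vitronectin (1 µg/mL), 2 h, room temperature throughout. NeutrAvidin-HRP detection, OPD read at 492 nm; % inhibition vs buffer controls from triplicate determinations, IC50 by four-parameter fit.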
Sequence of Integrin alpha-V/beta-3 (P05106 27-788 limits assumed): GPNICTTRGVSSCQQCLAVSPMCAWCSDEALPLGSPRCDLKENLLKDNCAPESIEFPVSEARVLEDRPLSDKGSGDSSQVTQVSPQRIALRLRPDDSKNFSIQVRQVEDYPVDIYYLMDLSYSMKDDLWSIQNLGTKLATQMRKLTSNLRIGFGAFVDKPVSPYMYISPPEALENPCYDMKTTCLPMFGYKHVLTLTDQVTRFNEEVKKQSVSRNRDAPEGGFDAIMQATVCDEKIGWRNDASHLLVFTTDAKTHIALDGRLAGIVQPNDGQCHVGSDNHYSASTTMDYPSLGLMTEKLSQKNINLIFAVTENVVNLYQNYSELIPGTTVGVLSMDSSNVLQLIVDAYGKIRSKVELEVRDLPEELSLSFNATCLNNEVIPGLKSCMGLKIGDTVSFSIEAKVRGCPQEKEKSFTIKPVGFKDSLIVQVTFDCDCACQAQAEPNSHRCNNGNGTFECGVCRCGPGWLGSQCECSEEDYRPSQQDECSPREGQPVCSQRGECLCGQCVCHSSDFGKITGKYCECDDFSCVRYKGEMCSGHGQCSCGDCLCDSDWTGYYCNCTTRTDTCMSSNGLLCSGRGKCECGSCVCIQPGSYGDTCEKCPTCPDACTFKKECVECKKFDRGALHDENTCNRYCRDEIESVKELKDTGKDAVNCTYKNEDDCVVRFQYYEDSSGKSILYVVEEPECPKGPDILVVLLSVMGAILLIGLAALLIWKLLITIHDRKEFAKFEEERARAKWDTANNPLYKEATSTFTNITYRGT
Sequence of Integrin alpha-V/beta-3 (P06756 31-889 limits assumed): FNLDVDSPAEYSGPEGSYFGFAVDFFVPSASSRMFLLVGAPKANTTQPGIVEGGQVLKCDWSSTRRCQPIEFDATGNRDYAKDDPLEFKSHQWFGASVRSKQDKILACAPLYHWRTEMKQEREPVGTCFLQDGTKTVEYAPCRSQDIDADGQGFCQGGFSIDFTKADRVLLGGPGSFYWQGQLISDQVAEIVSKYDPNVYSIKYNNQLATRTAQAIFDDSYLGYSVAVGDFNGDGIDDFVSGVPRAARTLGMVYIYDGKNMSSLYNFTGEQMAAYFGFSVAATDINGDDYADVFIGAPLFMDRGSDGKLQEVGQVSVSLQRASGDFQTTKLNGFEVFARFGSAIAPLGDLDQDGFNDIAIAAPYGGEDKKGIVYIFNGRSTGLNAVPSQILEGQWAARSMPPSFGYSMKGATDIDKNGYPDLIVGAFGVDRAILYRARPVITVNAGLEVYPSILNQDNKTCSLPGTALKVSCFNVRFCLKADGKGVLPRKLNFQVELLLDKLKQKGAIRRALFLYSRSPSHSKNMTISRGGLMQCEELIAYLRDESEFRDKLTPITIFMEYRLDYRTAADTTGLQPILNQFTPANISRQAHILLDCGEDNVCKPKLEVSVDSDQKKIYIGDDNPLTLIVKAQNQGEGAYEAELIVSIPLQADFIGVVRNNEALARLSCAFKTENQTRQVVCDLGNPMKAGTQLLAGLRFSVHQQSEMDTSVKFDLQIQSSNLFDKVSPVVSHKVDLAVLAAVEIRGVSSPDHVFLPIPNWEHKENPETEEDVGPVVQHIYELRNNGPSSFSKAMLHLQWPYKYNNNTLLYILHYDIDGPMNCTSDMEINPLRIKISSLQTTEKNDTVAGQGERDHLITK
Sequence of Integrin alpha-V/beta-3 (P06756 891-1048 limits assumed): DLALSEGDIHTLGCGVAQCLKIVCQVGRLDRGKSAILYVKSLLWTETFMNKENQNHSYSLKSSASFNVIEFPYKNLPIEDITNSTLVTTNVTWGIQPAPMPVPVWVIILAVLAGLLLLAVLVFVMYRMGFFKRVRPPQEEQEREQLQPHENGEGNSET

Another data set has as its system Caco-2. Kind of data set: In vitro CACO-2 cell permeability potency was determined. In kind it is functional, cell-based. To be noted: Homo sapiens.
A short description of data set [6]: Apparent volume of distribution during the terminal phase was determined in mouse upon 5 mpk intravenous administration. Type of data set: ADME, organism-based. To be noted: in vivo, 5 mg/kg, read-out: Vz.
The nature of data set [7]: Maximum time required to reach maximum plasma concentration in mouse upon 50 mpk peroral administration (n=3); Range = 0.25-0.50 hr. In kind it is ADME, organism-based. To be noted: po, 50 mg/kg.
Data set [8] can be described thus: Maximum concentration in mouse plasma upon 50 mpk peroral administration (n=3). Type of data set: ADME, organism-based. Also noted: dose 50 mpk, route oral. The conditions noted are these: po, 50 mg/kg.
The nature of data set [9]: Area under curve for the compound was determined at infinity in mouse upon 50 mpk peroral administration. In kind it is ADME. To be noted: in vivo, po, 50 mg/kg.
Data set [10] is described as follows: Maximum clearance in mouse upon 5 mpk intravenous administration. The conditions noted are these: in vivo, 5 mg/kg. Type of data set: ADME, organism-based.
A further data set has as its target Integrin alpha-V/beta-5 (Homo sapiens, UniProt P06756+P18084). The data set is described as follows: In vitro inhibition of human alphaV-beta5 integrin binding in ELISA. In kind it is protein-complex assay. Put shortly: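 Human αvβ5 coated at 1 µg/mL in Tris buffer with Ca, Mg, Mn; biotinylated human vitronectin (1 µg/mL) plus compounds (0.0001-20 µM) incubated 2 h, all at room temperature. NeutrAvidin-HRP, OPD development, absorbance 492 nm; IC50 from four-parameter fit of triplicate % inhibition relative to buffer controls.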

Data set [11] is described as follows: Half life in mouse upon 50 mpk peroral administration. In kind it is ADME, organism-based. To be noted: in vivo, po, 50 mg/kg.
Data set [12] addresses Integrin alpha-IIb/beta-3 (Homo sapiens, UniProt P05106+P08514). The data set is described as follows: In vitro inhibition of human alphaIIb betaIIIa integrin binding in ELISA. Type of data set: protein-complex assay. The procedure, abridged:
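Immobilized human fibrinogen (10 µg/mL coat, overnight 4 °C, Tris/Ca buffer pH 7.5) bound by human GPIIbIIIa (40 µg/mL) with compounds 0.027-20.0 µM, 1 h 37 °C; bound receptor detected with anti-GPIIbIIIa mAb then HRP anti-mouse IgG, OPD development, A492. % inhibition vs buffer controls, mean of three determinations; IC50 by four-parameter fit.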

Data set [13] in a line: Mean residence time for the compound was determined in mouse upon 5 mpk intravenous administration. The conditions noted are these: in vivo, 5 mg/kg. Type of data set: ADME, organism-based.

Sequence of Integrin alpha-IIb/beta-3 (P05106 27-788 limits assumed): as the sequence (P05106 27-788 limits assumed) above
Sequence of Integrin alpha-IIb/beta-3 (P08514 32-887 limits assumed): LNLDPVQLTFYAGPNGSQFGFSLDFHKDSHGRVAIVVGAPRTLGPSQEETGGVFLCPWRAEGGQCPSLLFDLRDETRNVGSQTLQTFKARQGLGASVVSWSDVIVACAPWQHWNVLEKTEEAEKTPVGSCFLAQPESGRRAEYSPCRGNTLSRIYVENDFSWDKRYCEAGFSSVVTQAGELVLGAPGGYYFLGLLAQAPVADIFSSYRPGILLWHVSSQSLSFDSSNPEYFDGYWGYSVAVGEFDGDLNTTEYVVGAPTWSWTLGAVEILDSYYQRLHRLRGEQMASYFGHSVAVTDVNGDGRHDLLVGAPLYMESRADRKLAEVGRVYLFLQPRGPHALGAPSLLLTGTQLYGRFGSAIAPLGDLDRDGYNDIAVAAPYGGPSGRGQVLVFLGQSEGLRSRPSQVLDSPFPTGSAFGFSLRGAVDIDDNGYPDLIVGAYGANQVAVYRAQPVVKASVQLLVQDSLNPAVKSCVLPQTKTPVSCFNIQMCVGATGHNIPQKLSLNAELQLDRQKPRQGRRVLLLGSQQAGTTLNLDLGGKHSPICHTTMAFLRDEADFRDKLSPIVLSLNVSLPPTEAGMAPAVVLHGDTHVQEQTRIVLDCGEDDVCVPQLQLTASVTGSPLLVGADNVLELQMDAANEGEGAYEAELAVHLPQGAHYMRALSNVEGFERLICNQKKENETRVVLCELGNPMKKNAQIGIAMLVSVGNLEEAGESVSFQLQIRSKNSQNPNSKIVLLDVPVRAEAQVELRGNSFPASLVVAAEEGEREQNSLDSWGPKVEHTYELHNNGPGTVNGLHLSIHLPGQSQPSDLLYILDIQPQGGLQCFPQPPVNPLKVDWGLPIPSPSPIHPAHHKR
Sequence of Integrin alpha-IIb/beta-3 (P08514 891-1039 limits assumed): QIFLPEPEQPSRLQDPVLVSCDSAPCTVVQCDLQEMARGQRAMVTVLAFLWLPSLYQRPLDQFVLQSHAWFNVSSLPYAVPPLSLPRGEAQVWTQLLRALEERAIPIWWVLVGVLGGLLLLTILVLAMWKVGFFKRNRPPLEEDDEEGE

For the compound `CNc1cccc(CCOc2ccc3c(ccn3CCC(=O)O)c2)n1`, the IC50 was 15000 nM at Integrin alpha-5/beta-1, 49 nM at Integrin alpha-V/beta-3, 210 nM at Integrin alpha-V/beta-5 and > 20000 nM in data set [12]. The results for the “Ext AUC” value in data set [1] and in data set [5] were 3% and 7%, respectively. Further, the bioavailability in [2] worked out at 90%. The half-life in data set [3] is 93.6 min; in [11] it was 143 min. Also, the AUC inf in data set [4] stood at 7100 ng·h/mL; in [9], 64000 ng·h/mL. Besides, the Permeability in the data set on Caco-2 was 6e-06 AB cm/s. For the same compound, in data set [6], the Vd turned out to be 1.58 L/kg. The Tmax in data set [7] was 30 min. The compound also yielded a Cmax in data set [8] of 38300 ng/mL. Moreover, the clearance in data set [10] came to 11.7 mL/min/kg. Further, the MRT in [13] came out at 103 min.
As to `O=C(O)CCn1ccc2cc(OCCCNc3ccccn3)ccc21`, the IC50 on Integrin alpha-5/beta-1 was > 20000 nM; at Integrin alpha-V/beta-3 it was 470 nM; on Integrin alpha-V/beta-5, 2.5 nM; in [12] it was > 20000 nM. Besides, the Permeability in the data set with Caco-2 was found to be 6e-06 AB cm/s.
As to `CNc1cccc(CCOc2ccc3c(CCC(=O)O)csc3c2)n1`, the IC50 on Integrin alpha-5/beta-1 was 7800 nM; at Integrin alpha-V/beta-3, 30 nM; at Integrin alpha-V/beta-5, 140 nM; in [12], > 20000 nM. Also, the “Ext AUC” value in [1] was found to be 1%; in data set [5], 5%. Also, the bioavailability in [2] was determined as 73%. Moreover, the half-life in data set [3] is 44.4 min; in data set [11], 140 min. The AUC inf was determined as 5040 ng·h/mL in [4] and 36700 ng·h/mL in data set [9]. This compound also gave a Permeability with Caco-2 of 1.6e-05 AB cm/s. The Vd in [6] worked out at 1.05 L/kg. The Tmax in data set [7] stood at 30 min. The same compound had a Cmax in data set [8] of 27500 ng/mL. In data set [10], this compound displayed a clearance of 16.5 mL/min/kg. Also, the MRT in [13] was determined as 33.6 min.
In the case of `CNc1cccc(CCOc2ccc3c(CCC(=O)O)coc3c2)n1`, the IC50 on Integrin alpha-5/beta-1 is > 20000 nM; on Integrin alpha-V/beta-3, 33 nM; on Integrin alpha-V/beta-5 it was 420 nM; in data set [12] it was > 20000 nM. In addition, the “Ext AUC” value in [1] was found to be 2%; in data set [5], 1%. For the same compound, the bioavailability in data set [2] was 114%. The half-life was 5.4 min in data set [3] and 115 min in data set [11]. Further, the AUC inf in data set [4] is 1280 ng·h/mL; in [9], 14600 ng·h/mL. Also, in the data set on Caco-2, the Permeability was 1.7e-05 AB cm/s. For the same compound, the Vd in data set [6] was determined as 0.5 L/kg. Besides, in data set [7], the Tmax amounted to 30 min. For the same compound, the Cmax in [8] worked out at 16200 ng/mL. In data set [10], the clearance amounted to 65.1 mL/min/kg. Moreover, the MRT in [13] is 6.6 min.
